# CHRM5 PAM: human M5 muscarinic receptor positive allosteric modulators, primary screen, CHO-K1 cells, Fluo-8 calcium fluorescence; Muscarinic acetylcholine receptor M5 (Homo sapiens), P08912; CHO-K1 hM5, ACh EC20 PAM; 0% = ACh EC20, 100% = ACh EC100; activation, % at 3 µM; 360,000 tested, 0.3% active;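 active = activation above the run cutoff, the mean activation of all test compounds plus 3 SD, cut at about 18% in these data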
#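 system = human M5 receptor in CHO-K1 cells | compound = one concentration, 3 µM final (nominal) | schedule = Post-acetylcholine fluorescence recording 140 s | signal = Fluo-8 calcium dye fluorescence, kinetic read | benchmarks = low control EC20 acetylcholine (0%), high control EC100 acetylcholine (100%) | repeats = singlicate, one well per test compound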
# M5 ag: human M5 muscarinic receptor agonists, primary screen, CHO-K1 cells, Fluo-8 calcium fluorescence; 360,000 tested, 0.19% active; activation, % at 3 µM; CHO-K1 hM5 cells; 0% DMSO wells, 100% maximal acetylcholine response; Muscarinic acetylcholine receptor M5 (Homo sapiens), P08912;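 active = activation above the run's mean over test compounds plus 3 SD, cut at about 23% in these data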;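 also: signal is peak over basal fluorescence ratio across the kinetic read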
# M4 PAM: human M4 muscarinic receptor positive allosteric modulators, primary screen, CHO-K1 cells, Fluo-8 calcium fluorescence; activation, % at 3 µM; 360,000 tested, 0.4% active; Muscarinic acetylcholine receptor M4 (Homo sapiens), P08173; CHO-K1 hM4/Gqi5, ACh EC20; 0% = ACh EC20, 100% = maximal ACh;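 active = activation above its plate's cutoff, the mean activation of sample wells plus 3 SD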
# Target sequence (P08173 whole entry, looked up): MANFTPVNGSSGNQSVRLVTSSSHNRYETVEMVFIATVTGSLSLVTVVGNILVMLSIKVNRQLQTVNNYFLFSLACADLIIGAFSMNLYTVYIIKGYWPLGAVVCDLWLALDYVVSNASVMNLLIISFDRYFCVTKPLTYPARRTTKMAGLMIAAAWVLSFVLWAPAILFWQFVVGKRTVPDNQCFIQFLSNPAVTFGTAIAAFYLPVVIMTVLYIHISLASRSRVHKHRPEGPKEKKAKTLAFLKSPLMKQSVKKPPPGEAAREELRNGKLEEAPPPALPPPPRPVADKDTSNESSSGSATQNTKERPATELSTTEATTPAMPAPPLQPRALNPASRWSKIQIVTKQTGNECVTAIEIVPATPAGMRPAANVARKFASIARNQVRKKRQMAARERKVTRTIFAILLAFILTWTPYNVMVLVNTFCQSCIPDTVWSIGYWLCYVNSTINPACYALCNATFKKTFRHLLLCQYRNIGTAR
# M4 ag: human M4 muscarinic receptor agonists, primary screen, CHO-K1 cells, Fluo-8 calcium fluorescence; Muscarinic acetylcholine receptor M4 (Homo sapiens), P08173; 360,000 tested, 0.14% active; activation, % at 3 µM; AID 624127, 2012; CHO-K1 hM4/Gqi5; vehicle 0%, full acetylcholine response 100%;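 active = activation above the run mean over all test wells plus 3 SD, cut at about 32% in these data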;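 also: peak over basal fluorescence ratio per well then scaled between controls; 0% = DMSO wells and 100% = acetylcholine at EC100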
# CHRM4 antagonist: human M4 muscarinic receptor antagonists, primary screen, CHO cells, Fluo-8 calcium fluorescence | Muscarinic acetylcholine receptor M4 (Homo sapiens), P08173 | CHO-hM4 cells, ACh EC80 | inhibition, % at 3 µM | 360,000 tested, 0.73% active | AID 624125, 2012;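 active = inhibition above its plate's cutoff, the mean inhibition of sample wells plus 3 SD, cut at about 27% in these data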;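 also: 0% = acetylcholine EC80 with DMSO and 100% = DMSO without agonist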
# CHRM5 antagonist: human M5 muscarinic receptor antagonists, primary screen, CHO cells, Fluo-8 calcium fluorescence. 360,000 tested, 0.59% active. inhibition, % at 3 µM. CHO-hM5 cells, ACh EC80;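 active = inhibition above a per-plate cutoff, the mean of that plate's test compounds plus 3 SD, cut at about 27% in these data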;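 also: 0% = acetylcholine EC80 with DMSO and 100% = DMSO without agonist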
# An asterisk follows results filed as active; ! = not active in a repeat. Sampled rows, rich in hits. Any-hit rate of the full collection: about 1.8%.
SMILES,CHRM5 PAM,M5 ag,M4 PAM,M4 ag,CHRM4 antagonist,CHRM5 antagonist
COCCN1C(=O)C(CC(=O)Nc2ccc(C(C)=O)cc2)SC1=Nc1ccccc1 (centres undefined),-12,-1,-2,12,0,29*!
O=C(O)Cc1ccc(N2N=C(c3ccccc3)CC2=O)cc1,-2,2,17,0,4,3
CC(C)(C)n1nnnc1C(c1cccc(C#N)c1)N1CCN2CCCC2C1 (centres undefined),2,-6,-1,0,-3,-3
COc1ccc(NC(=O)C2(C)CCN2Cc2ccc3ccccc3c2)cc1OC (centres undefined),-15,0,-8,10,-9,6
C/C(=N\NC(=O)c1nn(C)c(C)c1Br)c1cccc(NC(=O)c2ccoc2C)c1,22*,-4,5,2,17,11
O=C(NCC(=O)N(Cc1ccccc1)C(C(=O)NC1CCCC1)c1cccnc1)c1ccco1 (centres undefined),8,-6,18*,1,2,6
COC(=O)c1sc(-c2ccccc2)cc1NC(=O)c1ccc(OC)cc1,9,-1,24*,1,-15,-1
Cc1ccc(N2C(=O)CCSC23C(=O)Nc2ccccc23)cc1 (centres undefined),-9,-7,-18,1,27*,7
CC(C)(C)C(=O)NCc1ccc(C(=O)CSc2nnc(-c3ccncc3)n2C2CC2)s1,6,3,5,2,0,-2
COc1ccc(-[n+]2c(C)cc(/C=C3\Sc4ccccc4N3C)cc2C)cc1,-23,6,-23,10,50*,48*
CCC(=O)c1ccc(OC(=O)c2ccc(Br)o2)cc1,-7,36*,-10,33*,1,0
C=CCN(c1ccc(C(=O)N2CCN(c3ccc(F)cc3)CC2)cc1)S(C)(=O)=O,-2,3,4,1,-3,42*
COC(=O)C1=C(N)Oc2cc(C)[nH]c(=O)c2C1c1ccncc1 (centres undefined),20*,0,6,0,1,-17
COc1cccc(-c2ncc3ccccc3c2COC(=O)CCC(=O)O)c1,-6,0,-1,1,2,19
CS(=O)(=O)N(CC(=O)Nc1cccc(Br)c1)Cc1ccccc1,-6,0,-3,2,4,-6
COc1cccc(N2CCN(c3ccc([N+](=O)[O-])cn3)CC2)c1,11,-1,17*,1,-1,22
O=C(NCCC1=CCCCC1)C(=O)NCC(c1ccco1)N1CCN(c2ccccc2F)CC1 (centres undefined),-9,1,-6,1,-5,11
CCOC(=O)[C@]12CCCC=C1N(Cc1ccc3c(c1)OCO3)C(=O)[C@H](CC(=O)N1CCCCC1)C2,-9,3,-1,4,3,13
NC(Cc1ccc(C(F)(F)F)cc1)c1csc(Nc2ncccn2)n1 (centres undefined),-1,8,-4,13,-7,-2
Cc1cccc(OCC(=O)NCCCNC(=O)c2ccc(C)nc2)c1,3,1,4,1,2,1
Cc1cc(C(=O)N2CCC2(C)C(=O)NS(=O)(=O)c2ccccc2Cl)nn1C (centres undefined),-2,2,4,1,-1,6
c1ccc2c(c1)Cn1nnnc1-2,18*,1,12,0,4,-8
COc1ccc(Cl)cc1Cn1c(C)c(C(=O)NCc2ccc(C#N)cc2)sc1=O,-10,5,-16,7,12,3
Cc1sc2ncn(CC(=O)N3CCC(C(N)=O)CC3)c(=O)c2c1S(=O)(=O)N1CC(C)CC(C)C1 (centres undefined),-5,-3,15*,3,-18,16
Cc1ccc(C(C(=O)NCc2ccc(F)cc2)N(CCCO)C(=O)C2COc3ccccc3O2)o1 (centres undefined),-10,7,-15,9,41*,-5
SMILES,CHRM5 PAM,M5 ag,M4 PAM,M4 ag,CHRM4 antagonist,CHRM5 antagonist
CCCCn1c(N)c(N(Cc2ccccc2OC)C(=O)C(C)Oc2cccc(Cl)c2)c(=O)[nH]c1=O (centres undefined),-3,0,-6,0,-2,4
O=C(Nc1ccc(NS(=O)(=O)c2ccccc2)cc1)c1ccc(Cl)cc1,-7,-6,-3,5,1,11
Cc1ccc(C)c(NC(=S)N/N=C2/CCCCc3ccccc32)c1,6,-2,-9,-2,3,0
CCCCCCCCC[n+]1cccc2c3ccccc3ccc21,-20,-4,-22,3,70*,41*
COc1ccccc1-c1cnc(C(O)c2ccc(F)c(F)c2)[nH]1 (centres undefined),3,1,0,3,7,3
C=CCSc1nsc(NC(=O)Nc2ccc(F)cc2)n1,-21,3,-9,11,14,33*
C=CCN(c1ccccc1)S(=O)(=O)c1ccc(Cl)c(C(=O)OCC(=O)c2[nH]c(C)c(C(C)=O)c2C)c1,-19,-3,-30,6,27*,17
CCc1ccc(NC(=O)C(CC)c2ccccc2)cc1 (centres undefined),-2,24*,-1,24,4,2
O=C1CC(N(O)c2ccccc2)C(=O)N1c1cc(Cl)cc(Cl)c1 (centres undefined),-3,30*,4,1,4,-10
CC(=O)c1cc(C(=O)Nc2ccccc2C(=O)O)oc1C,0,-3,32*,0,-2,-20
Cc1sc2ncnc(N3CCC(C(=O)Nc4ccc(S(N)(=O)=O)cc4)CC3)c2c1C,3,1,18,79*,67*,6
Cc1onc(-c2ccccc2)c1C(=O)N1CCN(c2ncccn2)CC1,0,3,2,2,1,6
O=C(Nc1cccc([N+](=O)[O-])c1)NN1CCCCCC1,-20,6,-4,14,11,30*
CC(C)Cn1c(NCCN(C)C)nc2c1c(=O)[nH]c(=O)n2C,-2,-1,6,0,0,4
Cc1ccc(Cl)cc1N1CCN(C(=O)C2CCN(S(=O)(=O)c3c(C)nn(C)c3C)CC2)CC1,-26,7,-16,21,26,30*
CC1CC(C)CN(C(=O)c2cccc(S(=O)(=O)NCc3ccccc3)c2)C1 (centres undefined),-1,6,-2,2,-6,11

# Source: PubChem BioAssay (The Scripps Research Institute Molecular Screening Center)
